Measured values as given in ChEMBL document CHEMBL1833791, “Synthesis and biological evaluation of α,β-unsaturated lactones as potent immunosuppressive agents” (Bioorg Med Chem Lett, 2011).
The source made the active and inactive calls. The rule behind the calls is not given here.

Test system: Jurkat
Experiment: Immunosuppressive activity in human Jurkat T cells assessed as inhibition of PMA-induced IL-2 production at 10 uM after 13 hrs by ELISA relative to control
Assay type: functional
Summary of the method: (§1)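 Jurkat T lymphocytes at 1 × 10^6 cells/mL were given compound at 1 μM or 10 μM final, then stimulated with 5 nM ionomycin plus 500 nM PMA for 13 h at 37 °C. Cells were spun down and supernatant IL-2 was measured by sandwich ELISA (anti-human IL-2 capture, biotinylated anti-human IL-2 detection). Values are % inhibition versus DMSO negative control, from at least three experiments.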

| Compound | inhibition at 10 µM [%] | inhibition |
| --- | --- | --- |
| O=C1C=CCC(CC23CC4CC(CC(C4)C2)C3)O1 (centres undefined) | 100 |  |
| O=C1C=CCC(/C=C/c2ccccc2)O1 (centres undefined) | 90.1 |  |
| O=C1C=CCC(c2ccsc2)O1 (centres undefined) | 46.2 |  |
| Cc1ccc2ccccc2c1C1CC=CC(=O)O1 (centres undefined) | 75.5 |  |
| O=C1C=CCC(c2csc3ccccc23)O1 (centres undefined) | 100 |  |
| O=C1C=CCC(c2ccccc2)O1 (centres undefined) | 82.6 |  |
| O=C1C=CCC(c2cccs2)O1 (centres undefined) | 59.6 |  |
| Cc1ccc(C2CC=CC(=O)O2)cc1 (centres undefined) | 80.6 |  |
| Cc1ccc(C2CC=CC(=O)O2)c2ccccc12 (centres undefined) | 100 |  |
| O=C1C=CCC(c2cnc3ccccc3c2)O1 (centres undefined) | 98.7 |  |
| COc1ccccc1C1CC=CC(=O)O1 (centres undefined) | 89.2 |  |
| Cc1ccccc1C1CC=CC(=O)O1 (centres undefined) | 86.1 |  |
| O=C1C=CCC(c2ccco2)O1 (centres undefined) | 21.7 |  |
| O=C1C=CCC(c2ccoc2)O1 (centres undefined) |  | inactive |
| O=C1C=CCC(c2ccnc3ccccc23)O1 (centres undefined) | 100 |  |
| O=C1C=CCC(c2cc3ccccc3o2)O1 (centres undefined) | 100 |  |
| Cc1cccc(C2CC=CC(=O)O2)c1 (centres undefined) | 64.5 |  |
| O=C1C=CCC(C(c2ccccc2)c2ccccc2)O1 (centres undefined) | 89.2 |  |
| O=C1C=CCC(c2ccc3ccccc3c2)O1 (centres undefined) | 97.2 |  |
| COc1ccc(C2CC=CC(=O)O2)cc1 (centres undefined) | 87.2 |  |
| O=C1C=CCC(c2cccc3ccccc23)O1 (centres undefined) | 100 |  |
| O=C1C=CCC(Cc2ccc3ccccc3c2)O1 (centres undefined) | 100 |  |
| O=C1C=CCC(c2ccc(OCc3ccccc3)cc2)O1 (centres undefined) | 98.9 |  |
| COc1cccc(C2CC=CC(=O)O2)c1 (centres undefined) | 90.4 |  |

Test system: Jurkat
Experiment: Immunosuppressive activity in human Jurkat T cells assessed as inhibition of PMA-induced IL-2 production at 1 uM after 13 hrs by ELISA relative to control
Assay type: functional
Summary of the method: as §1

| Compound | inhibition at 1 µM [%] | inhibition |
| --- | --- | --- |
| O=C1C=CCC(CC23CC4CC(CC(C4)C2)C3)O1 (centres undefined) | 57.4 |  |
| O=C1C=CCC(/C=C/c2ccccc2)O1 (centres undefined) | 12.7 |  |
| O=C1C=CCC(c2ccsc2)O1 (centres undefined) |  | inactive |
| Cc1ccc2ccccc2c1C1CC=CC(=O)O1 (centres undefined) | 6.4 |  |
| O=C1C=CCC(c2csc3ccccc23)O1 (centres undefined) | 77.1 |  |
| O=C1C=CCC(c2ccccc2)O1 (centres undefined) | 89.7 |  |
| O=C1C=CCC(c2cccs2)O1 (centres undefined) |  | inactive |
| Cc1ccc(C2CC=CC(=O)O2)cc1 (centres undefined) | 89 |  |
| Cc1ccc(C2CC=CC(=O)O2)c2ccccc12 (centres undefined) | 57.4 |  |
| O=C1C=CCC(c2cnc3ccccc3c2)O1 (centres undefined) | 41.5 |  |
| COc1ccccc1C1CC=CC(=O)O1 (centres undefined) | 11 |  |
| Cc1ccccc1C1CC=CC(=O)O1 (centres undefined) | 15.2 |  |
| O=C1C=CCC(c2ccco2)O1 (centres undefined) |  | inactive |
| O=C1C=CCC(c2ccoc2)O1 (centres undefined) |  | inactive |
| O=C1C=CCC(c2ccnc3ccccc23)O1 (centres undefined) | 27.8 |  |
| O=C1C=CCC(c2cc3ccccc3o2)O1 (centres undefined) | 100 |  |
| Cc1cccc(C2CC=CC(=O)O2)c1 (centres undefined) | 47.9 |  |
| O=C1C=CCC(C(c2ccccc2)c2ccccc2)O1 (centres undefined) | 18.7 |  |
| O=C1C=CCC(c2ccc3ccccc3c2)O1 (centres undefined) | 37.5 |  |
| COc1ccc(C2CC=CC(=O)O2)cc1 (centres undefined) | 39.8 |  |
| O=C1C=CCC(c2cccc3ccccc23)O1 (centres undefined) | 72.5 |  |
| O=C1C=CCC(Cc2ccc3ccccc3c2)O1 (centres undefined) | 67.7 |  |
| O=C1C=CCC(c2ccc(OCc3ccccc3)cc2)O1 (centres undefined) | 28 |  |
| COc1cccc(C2CC=CC(=O)O2)c1 (centres undefined) |  | inactive |

Test system: Jurkat
Experiment: Immunosuppressive activity in human Jurkat T cells assessed as inhibition of PMA-induced IL-2 production after 13 hrs by ELISA
Assay type: functional, cell-based

| Compound | IC50 [nM] |
| --- | --- |
| O=C1C=CCC(CC23CC4CC(CC(C4)C2)C3)O1 (centres undefined) | 1570 |
| O=C1C=CCC(c2csc3ccccc23)O1 (centres undefined) | 908 |
| O=C1C=CCC(c2ccccc2)O1 (centres undefined) | 166 |
| Cc1ccc(C2CC=CC(=O)O2)cc1 (centres undefined) | 142 |
| O=C1C=CCC(c2cc3ccccc3o2)O1 (centres undefined) | 66.9 |
| O=C1C=CCC(Cc2ccc3ccccc3c2)O1 (centres undefined) | 396 |
